Assay [1] is described as follows: Hepatoprotective activity in human HepG2 cells assessed as inhibition of paracetamol-induced cell damage at 10 uM preincubated for 1 hr followed by paracetamol addition measured after 24 hrs by MTT assay relative to control. In kind it is functional. The method in brief: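 HepG2 cells damaged with paracetamol, test agents at 10 μM, with bicyclol (10 μM) as the positive control. Viability was read by MTT colorimetric assay and expressed as % of normal, and inhibition as % of paracetamol control. Values are mean ± SD, n = 3 (normal and control wells n = 6).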

Assay [2] concerns the target Sodium-dependent serotonin transporter (Homo sapiens, UniProt P31645). Description: Inhibition of serotonin transporter (unknown origin) assessed as suppression of synaptosomal uptake of serotonin.
The target in assay [3] is Sodium-dependent noradrenaline transporter (Homo sapiens, UniProt P23975). Description: Inhibition of norepinephrine transporter (unknown origin) assessed as suppression of synaptosomal uptake of norepinephrine.
Sequence of Sodium-dependent noradrenaline transporter (P23975 whole entry): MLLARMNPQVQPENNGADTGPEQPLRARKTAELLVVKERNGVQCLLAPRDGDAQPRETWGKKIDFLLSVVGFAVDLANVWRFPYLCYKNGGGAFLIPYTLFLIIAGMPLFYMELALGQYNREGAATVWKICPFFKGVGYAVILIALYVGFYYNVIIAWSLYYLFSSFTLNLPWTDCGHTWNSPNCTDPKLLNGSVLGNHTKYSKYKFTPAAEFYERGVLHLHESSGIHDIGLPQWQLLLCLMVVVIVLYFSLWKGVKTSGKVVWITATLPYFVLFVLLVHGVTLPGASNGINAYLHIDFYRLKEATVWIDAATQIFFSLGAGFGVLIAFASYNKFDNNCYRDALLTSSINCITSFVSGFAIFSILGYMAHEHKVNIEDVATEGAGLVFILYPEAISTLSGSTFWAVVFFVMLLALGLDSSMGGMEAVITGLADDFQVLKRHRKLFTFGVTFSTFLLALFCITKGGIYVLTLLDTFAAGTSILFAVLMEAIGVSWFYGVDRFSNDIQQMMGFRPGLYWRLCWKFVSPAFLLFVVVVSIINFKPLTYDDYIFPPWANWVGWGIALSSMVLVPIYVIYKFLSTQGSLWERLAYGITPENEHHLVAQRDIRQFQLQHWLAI
The target of assay [4] is Sodium-dependent dopamine transporter (Homo sapiens, UniProt Q01959). The assay is described as follows: Inhibition of dopamine transporter (unknown origin) assessed as suppression of synaptosomal uptake of dopamine.
Sequence of Sodium-dependent dopamine transporter (Q01959 whole entry): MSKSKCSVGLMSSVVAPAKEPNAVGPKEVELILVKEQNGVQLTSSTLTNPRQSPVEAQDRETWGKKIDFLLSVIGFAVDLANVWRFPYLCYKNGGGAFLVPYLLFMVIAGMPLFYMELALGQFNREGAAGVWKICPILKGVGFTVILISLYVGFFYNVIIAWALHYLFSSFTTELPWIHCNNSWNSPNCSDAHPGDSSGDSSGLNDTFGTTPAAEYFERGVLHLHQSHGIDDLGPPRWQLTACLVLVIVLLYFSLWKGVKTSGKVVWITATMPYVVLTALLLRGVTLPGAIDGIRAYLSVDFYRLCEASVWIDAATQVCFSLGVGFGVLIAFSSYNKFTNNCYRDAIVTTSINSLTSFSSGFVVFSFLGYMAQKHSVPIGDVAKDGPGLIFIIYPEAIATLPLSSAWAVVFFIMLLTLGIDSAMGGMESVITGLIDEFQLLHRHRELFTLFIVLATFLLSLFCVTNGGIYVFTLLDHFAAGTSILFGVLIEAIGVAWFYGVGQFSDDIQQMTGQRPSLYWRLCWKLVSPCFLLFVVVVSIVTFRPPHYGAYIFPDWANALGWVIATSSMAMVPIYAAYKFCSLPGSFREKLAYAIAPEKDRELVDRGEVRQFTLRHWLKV
A short description of assay [5]: Neuroprotective activity against glutamate-induced toxicity in human SK-N-SH cells assessed as cell viability at 10 uM after 24 hrs by MTT assay (reference value: 61.9 +/- 0.9%). The class given is functional. The settings on record: read-out: Activity.
Assay [6] can be described thus: Inhibition of glutamate transporter (unknown origin) assessed as suppression of synaptosomal uptake of L-glutamate. Also on record: species or system Homo sapiens.
A short description of assay [7]: Inhibition of GABA transporter (unknown origin) assessed as suppression of synaptosomal uptake of GABA. Set-up: species or system Homo sapiens.
Assay [8] in a line: Cytotoxicity against human Bel7402 cells at 10^-5 M by MTT assay relative to control. In kind it is functional. The settings on record: Bel-7402.
Assay [9] in a line: Cytotoxicity against human HCT8 cells at 10^-5 M by MTT assay relative to control. The class given is functional. The following applies: HCT-8.
A short description of assay [10]: Cytotoxicity against human A549 cells at 10^-5 M by MTT assay relative to control. The class given is functional.

This note sets out measurements from ChEMBL document CHEMBL3856218, “Polycyclic Polyprenylated Acylphloroglucinol Congeners from Hypericum scabrum” (J Nat Prod, 2016).

Sequence of Sodium-dependent serotonin transporter (P31645 whole entry): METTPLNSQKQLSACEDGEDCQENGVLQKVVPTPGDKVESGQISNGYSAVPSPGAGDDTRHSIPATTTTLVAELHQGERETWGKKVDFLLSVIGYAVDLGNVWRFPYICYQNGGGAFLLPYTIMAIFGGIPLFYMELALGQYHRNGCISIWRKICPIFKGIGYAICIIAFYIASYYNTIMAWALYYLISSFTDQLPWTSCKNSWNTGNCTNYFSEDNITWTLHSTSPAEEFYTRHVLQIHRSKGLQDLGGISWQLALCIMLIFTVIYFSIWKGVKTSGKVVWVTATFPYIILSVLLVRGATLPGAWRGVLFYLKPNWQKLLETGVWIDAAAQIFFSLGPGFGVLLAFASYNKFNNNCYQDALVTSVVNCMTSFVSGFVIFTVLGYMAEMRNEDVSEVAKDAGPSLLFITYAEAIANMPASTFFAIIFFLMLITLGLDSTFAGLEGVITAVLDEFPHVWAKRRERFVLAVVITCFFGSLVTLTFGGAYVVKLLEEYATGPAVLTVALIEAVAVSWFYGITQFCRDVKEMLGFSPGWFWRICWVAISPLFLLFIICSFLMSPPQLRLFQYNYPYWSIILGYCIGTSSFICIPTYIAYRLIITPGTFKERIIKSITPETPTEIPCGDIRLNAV

For `CC(C)=CCC[C@]1(C)[C@@H](CC=C(C)C)CC2(CC=C(C)C)C(=O)[C@@]3(CC=C(C)C)O[C@]2(O)[C@]1(C(=O)C(C)C)C3=O` (some centres not stated), the inhibition at 10 µM in assay [1] is 14%.
For the molecule `CCC(C)C(=O)[C@]12C(=O)[C@](CC=C(C)C)(C[C@H](CC=C(C)C)[C@@]1(C)CCC=C(C)C)C(=O)C(CC=C(C)C)=C2O` (some centres not stated) [ADHYPERFORIN], the concentration for half-maximal inhibition (IC50) in [2], in [3] and in assay [4] was 2000 nM in each case.
For the molecule `CC(C)=CC[C@H]1CC(C)=C2OC(C)(C)[C@@H]3CC[C@@]1(C)[C@]23C(=O)C(C)C`, the inhibition at 10 µM in assay [1] was 15.9%.
`CC(C)=CC[C@@]12C[C@H]3[C@@H](C=C(C)C)[C@@](C(=O)c4ccccc4)(C1=O)C(=O)[C@@](CC=C(C)C)(C2=O)C3(C)C` [HYPERIBONE K]: the viability at 10 µM in [5] is 73.1%. The inhibition at 10 µM in assay [1] turned out to be 49%.
With `Oc1ccc(/C=C/c2cc(O)cc(O)c2)cc1` [RESVERATROL], the viability at 10 µM in assay [5] turned out to be 72.6%.
Consider `CC(C)=CC[C@H]1C[C@@]2(CC=C(C)C)C(=O)[C@](C(=O)c3ccccc3)(C(=O)C3=C2O[C@@H](C(C)(C)O)C3)[C@]1(C)CCCC(C)C`, for which, in [1], the inhibition at 10 µM amounted to 10.3%.
Same read-out and setting: the result for `COC(=O)c1cc(OC)c2c(c1-c1c(CO)cc(OC)c3c1OCO3)OCO2` [BICYCLOL] reads 19.5%.
For the molecule `CC(C)=CC[C@H]1C[C@@]2(C)C(=O)[C@](C(=O)c3ccccc3)(C(=O)C3=C2O[C@H](C(C)(C)O)C3)[C@]1(C)CCCC(C)C`, the viability at 10 µM in [5] amounted to 83%.
As for `CC(C)=CC[C@H]1C[C@@]2(C)C(=O)[C@](C(=O)C(C)C)(C(=O)C3=C2O[C@H](C(C)(C)O)C3)[C@]1(C)CCCC(C)C`, the viability at 10 µM in [5] was 71.6%.
Regarding `CC(C)=CCC[C@]1(C)[C@@H](CC=C(C)C)C[C@]2(CC=C(C)C)C(=O)C(CC=C(C)C)=C(O)[C@@]1(C(=O)C(C)C)C2=O`, the 50% inhibitory concentration (IC50) in assay [6], in [7], in assay [3] and in [4] was 2000 nM each time.
As to `O=c1[nH]cc(F)c(=O)[nH]1` [FLUOROURACIL], the inhibition at 10 µM in assay [8] was found to be 70.6%; in [9] it was 70.4%; in assay [10], 68.3%.
For `CC(C)=CCC1=C2O[C@@H](C(C)(C)OO)C[C@@]23C[C@H](CC=C(C)C)C(C)(C)[C@@](C(=O)c2ccccc2)(C1=O)C3=O`, the results for the inhibition at 10 µM in [8], in assay [9] and in [10] were 18.4%, -32.2% and 14.6%, respectively.
Consider `CC[C@H](C)C(=O)[C@@H]1C(=O)[C@@](C)(O)[C@@H](CC=C(C)C)C[C@@]1(C)CCC=C(C)C`, for which the inhibition at 10 µM in assay [1] was 30.5%; in assay [8], 3.31%; in [9] it was -24.4%; in [10], -13.6%.
Consider `C=C(C)[C@@H]1C[C@@]23C[C@@H](CC=C(C)C)C(C)(C)[C@@](CC=C(C)C)(C(=O)C(C(=O)c4ccccc4)=C2O1)C3=O`, for which, in assay [5], the viability at 10 µM turned out to be 73.1%. Further, the inhibition at 10 µM is -0.2% in assay [8], -29.7% in assay [9] and 6.64% in [10].
Turning to `CC(C)=CCC[C@]1(C)[C@@H](CC=C(C)C)CC2(C)C(=O)[C@@]3(CC=C(C)C)O[C@]2(O)[C@]1(C(=O)C(C)C)C3=O` (some centres not stated), in assay [1], the inhibition at 10 µM was 25.8%.
With `CC(C)=CC[C@H]1C[C@]2(C)C(=O)C3=C(O[C@H](C(C)(C)O)C3)[C@@](C(=O)C(C)C)(C2=O)[C@]1(C)CCCC(C)C`, the viability at 10 µM in assay [5] turned out to be 75.4%.
Turning to `CC(C)=CCC1=C2O[C@@H](C(C)(C)O)CC[C@]3(C)[C@@H](CC=C(C)C)C[C@](C)(C1=O)C(=O)[C@]23C(=O)C(C)C`, the inhibition at 10 µM is 6.1% in assay [1], 19.4% in assay [8], -37.1% in assay [9] and 0.36% in assay [10].
As for `CC[C@H](C)C(=O)C12C(=O)[C@]3(CC=C(C)C)O[C@@]1(O)C(C)(C[C@H](CC=C(C)C)[C@@]2(C)CCC=C(C)C)C3=O` (some centres not stated), in assay [5], the viability at 10 µM was determined as 72.1%. For the same molecule, the inhibition at 10 µM in [1] was 36.7%; in [8], -3.16%; in assay [9] it was -25.9%; in assay [10] it was 19%.
The corresponding values for `CC[C@@H](C)C(=O)[C@]12C(=O)[C@]3(C)C[C@H](CC=C(C)C)[C@@]1(C)CC[C@H](C(C)(C)O)OC2=C(CC=C(C)C)C3=O` are 70.8%, 24.9%, 8.64%, -41.2% and 8.65%.
For `CC(C)=CCC[C@]1(C)C[C@H](CC=C(C)C)[C@](C)(O)C(=O)[C@H]1C(=O)C(C)C`, the inhibition at 10 µM in assay [8] was 14.7%; in [9], -25.7%; in assay [10] it was 17.2%.
Turning to `CC(C)=CC[C@H]1C[C@]2(CC=C(C)C)C(=O)C(C(=O)c3ccccc3)=C3O[C@H](C(C)(C)O)C[C@]3(C2=O)C1(C)C`, in [5], the viability at 10 µM is 73.5%. For the same molecule, the inhibition at 10 µM in assay [8] was found to be 1.05%; in [9], 3.04%; in assay [10], 10.7%.
On to `CC(C)=CCC1=C2OCC[C@@]23C[C@H](CC=C(C)C)C(C)(C)[C@@](C(=O)c2ccccc2)(C1=O)C3=O`, for which the inhibition at 10 µM in [8] is -1.32%; in assay [9], 14.4%; in [10], 1.46%.
`CC(C)=CC[C@H]1C[C@@]2(C)C(=O)[C@](C(=O)C(C)C)(C(=O)C3=C2O[C@@H](C(C)(C)O)C3)[C@]1(C)CCCC(C)C`: the inhibition at 10 µM in assay [1] was 23.3%.
